Data taken from ChEMBL document CHEMBL5107954, “Potency and metabolic stability: a molecular hybrid case in the design of novel PF74-like small molecules targeting HIV-1 capsid protein” (RSC Med Chem, 2021).

Experiments:
[1] = Metabolic stability in human liver microsomes assessed as half-life at 1 uM measured upto 15 mins in the presence of NADPH as co-factor by LC-MS/MS analysis; assay type: ADME, Microsome
[2] = Cytotoxicity against human TZM cells expressing GFP assessed as inhibition of cell growth incubated for 72 hrs by XTT assay; assay type: toxicity, cell-based
Summary of the method: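 TZM-GFP cells at 1 × 10^4 cells/well were exposed continuously to increasing compound concentrations for 72 h. Viable cells were read by XTT. CC50 came from a log(inhibitor) vs. normalized response, variable-slope curve fit. Run in duplicate, ≥2 independent experiments, mean ± SD.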

[3] = tested on: Human immunodeficiency virus 1; test: Binding affinity to HIV-1 capsid protein 121 expressed in Escherichia coli BL21 (DE3) cells assessed as change in melting temperature at 20 uM measured every 10 sec by RT-PCR based thermal shift assay
Summary of the method: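 Crosslinked hexameric CA A14C/E45C/W184A/M185A (CA121), purified protein at 7.5 μM in 50 mM sodium phosphate pH 8.0 with 1× Sypro Orange; compound 20 μM or DMSO control, 1% DMSO final. Heated 25 to 95 °C at 0.2 °C per 10 s in a real-time PCR instrument; fluorescence Ex 475–500, Em 520–590 nm. ΔTm is the hexamer melting point with compound minus DMSO control.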

[4] = Metabolic stability in mouse liver microsomes assessed as half-life at 1 uM measured upto 15 mins in the presence of NADPH as co-factor by LC-MS/MS analysis; assay type: ADME, Microsome
[5] = (§1) Antiviral activity against wild type HIV1 NL4-3 infected in human TZM cells expressing GFP assessed as inhibition of viral LTR-activated GFP expression preincubated with compound for 24 hrs followed by viral infection and measured after 48 hrs; assay type: functional, cell-based; details: Human immunodeficiency virus 1, NL4-3, TZM
Summary of the method: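 TZM-GFP cells at 1 × 10^4 cells/well were treated with increasing compound concentrations, then infected 24 h later with HIV-1 NL4-3 at MOI 0.1. After 48 h, GFP-positive cells were counted by imaging and compared with DMSO controls. EC50 came from a log(inhibitor) vs. normalized response, variable-slope fit. Run in duplicate, ≥2 independent experiments, mean ± SD.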

[6] = as §1, with “Potency index, ratio of test compound EC50 to PF74 EC50 for antiviral” for “Antiviral”; assay type: functional, Human immunodeficiency virus 1; details: time 72 hrs
[7] = Metabolic stability in human liver microsomes assessed as half-life measured upto 60 mins in the presence of NADPH as co-factor by LC-MS/MS analysis; assay type: ADME, Microsome

Compound | half-life at 1 µM [1] | CC50 at 72 h [2] | ΔTm [3] | half-life at 1 µM [4] | EC50 [5] | Ratio EC50 [6] | half-life [7]
CN(C(=O)[C@H](Cc1ccccc1)NC(=O)CN1CCN(C(=O)c2ccccc2F)CC1=O)c1ccc(Cl)cc1 | 4.1 min | > 50 µM | 1.6 °C | 0.9 min | 9.5 µM | – | –
CN(C(=O)[C@H](Cc1ccccc1)NC(=O)CN1CCN(C(=O)c2cccc(O)c2)CC1=O)c1ccc(Cl)cc1 | – | > 50 µM | 0.8 °C | – | > 20 µM | – | –
CN(C(=O)[C@H](Cc1ccccc1)NC(=O)CN1CCN(C(=O)c2ccccc2C#N)CC1=O)c1ccc(Cl)cc1 | – | > 50 µM | 2.1 °C | – | 7.5 µM | – | –
Cc1[nH]c2ccccc2c1CC(=O)N[C@@H](Cc1ccccc1)C(=O)N(C)c1ccccc1 | – | > 50 µM | 6.9 °C | – | – | – | –
CN(C(=O)[C@H](Cc1ccccc1)NC(=O)CN1CCN(C(=O)c2ccccc2N)CC1=O)c1ccc(Cl)cc1 | 4.4 min | > 50 µM | 0.7 °C | 1.3 min | 4.5 µM | – | –
CN(C(=O)[C@H](Cc1ccccc1)NC(=O)CN1CCN(C(=O)c2ccc(S(=O)(=O)F)cc2)CC1=O)c1ccc(Cl)cc1 | – | > 50 µM | 0.8 °C | – | > 20 µM | – | –
CN(C(=O)[C@H](Cc1ccccc1)NC(=O)CN1CCN(C(=O)c2cccc(N)c2)CC1=O)c1ccc(Cl)cc1 | – | > 50 µM | 0.3 °C | – | > 20 µM | – | –
CN(C(=O)[C@H](Cc1ccccc1)NC(=O)CN1CCN(C(=O)c2ccc(C#N)cc2)CC1=O)c1ccc(Cl)cc1 | – | > 50 µM | 1.7 °C | – | 11 µM | – | –
CN(C(=O)[C@H](Cc1ccccc1)NC(=O)CN1CCN(C(=O)c2ccc(N)cc2)CC1=O)c1ccc(Cl)cc1 | – | > 50 µM | 0.5 °C | – | > 20 µM | – | –
CN(C(=O)[C@H](Cc1ccccc1)NC(=O)CN1CCN(C(=O)c2cccc(F)c2)CC1=O)c1ccc(Cl)cc1 | – | > 50 µM | 1.7 °C | – | 13.3 µM | – | –
CN(C(=O)[C@H](Cc1ccccc1)NC(=O)CN1CCN(C(=O)c2ccncc2)CC1=O)c1ccc(Cl)cc1 | – | > 50 µM | 0.7 °C | – | 15.6 µM | – | –
CN(C(=O)[C@H](Cc1ccccc1)NC(=O)CN1CCN(C(=O)c2ccccc2)CC1=O)c1ccc(Cl)cc1 | – | > 50 µM | 0.7 °C | – | > 20 µM | – | –
CN(C(=O)[C@H](Cc1ccccc1)NC(=O)Cn1ccc(C(F)(F)F)c(Oc2cc(Cl)cc(C(=O)O)c2)c1=O)c1ccc(Cl)cc1 | – | > 50 µM | 1.9 °C | – | > 20 µM | – | –
CN(C(=O)[C@H](Cc1ccccc1)NC(=O)CN1CCN(C(=O)c2cn[nH]c2)CC1=O)c1ccc(Cl)cc1 | – | > 50 µM | 1.3 °C | – | > 20 µM | – | –
CN(C(=O)[C@H](Cc1ccccc1)NC(=O)CN1CCN(C(=O)c2cccc([N+](=O)[O-])c2)CC1=O)c1ccc(Cl)cc1 | 2.6 min | > 50 µM | 1.5 °C | 0.8 min | 9.3 µM | – | –
CN(C(=O)[C@H](Cc1ccccc1)NC(=O)CN1CCN(C(=O)c2cccc(Br)c2)CC1=O)c1ccc(Cl)cc1 | 4.8 min | > 50 µM | 1.1 °C | 1.4 min | 9 µM | – | –
CN(C(=O)[C@H](Cc1ccccc1)NC(=O)CN1CCN(C(=O)c2ccc(Br)cc2)CC1=O)c1ccc(Cl)cc1 | – | > 50 µM | 0.8 °C | – | 10.2 µM | – | –
CN(C(=O)[C@H](Cc1ccccc1)NC(=O)CN1CCN(C(=O)c2ccc(C(F)(F)F)cc2)CC1=O)c1ccc(Cl)cc1 | – | > 50 µM | 0.5 °C | – | > 20 µM | – | –
CN(C(=O)[C@H](Cc1ccccc1)NC(=O)CN1CCN(C(=O)c2ccccc2Br)CC1)c1ccc(Cl)cc1 | – | > 50 µM | 0.7 °C | – | 20 µM | – | –
CN(C(=O)[C@H](Cc1ccccc1)NC(=O)CN1CCN(C(=O)c2ccccc2Br)CC1=O)c1ccc(Cl)cc1 | 7.9 min | > 50 µM | 1.1 °C | 1.8 min | 3.8 µM | – | –

Compound | half-life at 1 µM [1] | CC50 at 72 h [2] | ΔTm [3] | half-life at 1 µM [4] | EC50 [5] | Ratio EC50 [6] | half-life [7]
CN(C(=O)[C@H](Cc1ccccc1)NC(=O)CN1CCN(C(=O)c2ccccc2O)CC1=O)c1ccc(Cl)cc1 | – | > 50 µM | 0.8 °C | – | > 20 µM | – | –
CN(C(=O)[C@H](Cc1ccccc1)NC(=O)CN1CCN(C(=O)c2cccc(Cl)n2)CC1=O)c1ccc(Cl)cc1 | 3.6 min | > 50 µM | 1.1 °C | 1 min | 7.7 µM | – | –
CN(C(=O)[C@H](Cc1ccccc1)NC(=O)COn1nnc2cccnc21)c1ccc(Cl)cc1 | 0.8 min | > 50 µM | 1 °C | 0.5 min | 5.2 µM | – | –
CN(C(=O)[C@H](Cc1ccccc1)NC(=O)CN1CCN(C(=O)c2ccccn2)CC1=O)c1ccc(Cl)cc1 | – | > 50 µM | 0.8 °C | – | 12.7 µM | – | –
CN(C(=O)[C@H](Cc1ccccc1)NC(=O)CN1CCN(C(=O)c2ccccc2[N+](=O)[O-])CC1=O)c1ccc(Cl)cc1 | 3.8 min | > 50 µM | 2.6 °C | 0.9 min | 2.7 µM | – | –
CN(C(=O)[C@H](Cc1ccccc1)NC(=O)CN1CCN(C(=O)c2ccccc2C(F)(F)F)CC1=O)c1ccc(Cl)cc1 | – | > 50 µM | 1.4 °C | – | 7.2 µM | – | –
CN(C(=O)[C@H](Cc1ccccc1)NC(=O)CN1CCN(C(=O)c2cccc(C(F)(F)F)c2)CC1=O)c1ccc(Cl)cc1 | – | > 50 µM | 0.3 °C | – | > 20 µM | – | –
CN(C(=O)[C@H](Cc1ccccc1)NC(=O)CN1CCN(C(=O)c2ccccc2Cl)CC1=O)c1ccc(Cl)cc1 | 6.2 min | > 50 µM | 1.5 °C | 1.1 min | 6.4 µM | – | –
CN(C(=O)[C@H](Cc1ccccc1)NC(=O)CN1CCN(C(=O)c2cccnc2)CC1=O)c1ccc(Cl)cc1 | – | > 50 µM | 0.7 °C | – | 12.5 µM | – | –
CN(C(=O)[C@H](Cc1ccccc1)NC(=O)CN1CCN(C(=O)c2ccc([N+](=O)[O-])cc2)CC1=O)c1ccc(Cl)cc1 | – | > 50 µM | 1.5 °C | – | > 20 µM | – | –
CN(C(=O)[C@H](Cc1ccccc1)NC(=O)CN1CCN(C(=O)c2ccc(O)cc2)CC1=O)c1ccc(Cl)cc1 | – | > 50 µM | 0.7 °C | – | > 20 µM | – | –
CN(C(=O)[C@H](Cc1ccccc1)NC(=O)CNC(=O)c1ccccc1)c1ccc(Cl)cc1 | – | – | – | – | 0.88 µM | 1.4 | 36 min
CN(C(=O)[C@H](Cc1ccccc1)NC(=O)CN1CCNCC1=O)c1ccc(Cl)cc1 | – | > 50 µM | 0.1 °C | – | > 20 µM | – | –
CN(C(=O)[C@H](Cc1ccccc1)NC(=O)CN1CCN(C(=O)c2ccc(F)cc2)CC1=O)c1ccc(Cl)cc1 | – | > 50 µM | 1.3 °C | – | 11.5 µM | – | –
CN(C(=O)[C@H](Cc1ccccc1)NC(=O)CN1CCN(C(=O)c2cccc(Cl)c2)CC1=O)c1ccc(Cl)cc1 | – | > 50 µM | 1 °C | – | 10.2 µM | – | –
CN(C(=O)[C@H](Cc1ccccc1)NC(=O)CN1CCN(C(=O)c2cccc(C#N)c2)CC1=O)c1ccc(Cl)cc1 | – | > 50 µM | 1.5 °C | – | 12.9 µM | – | –
CN(C(=O)[C@H](Cc1ccccc1)NC(=O)CN1CCN(C(=O)c2ccc(Cl)cc2)CC1=O)c1ccc(Cl)cc1 | 7.5 min | > 50 µM | 1.3 °C | 1.3 min | 9.2 µM | – | –
CN(C(=O)[C@H](Cc1ccccc1)NC(=O)CN1CCN(C(=O)c2c[nH]c3ccccc23)CC1=O)c1ccc(Cl)cc1 | – | > 50 µM | 0.3 °C | – | > 20 µM | – | –
CN(C(=O)[C@H](Cc1ccccc1)NC(=O)CN1CCN(C(=O)c2cccc(S(=O)(=O)F)c2)CC1=O)c1ccc(Cl)cc1 | – | > 50 µM | 1.1 °C | – | > 20 µM | – | –
